Drawing on ChEMBL document CHEMBL1127435 (J Med Chem, 1994), this text covers Ki and Ratio for 22 compounds.

A word on the Ki: it is a measure of affinity in units of concentration, obtained from inhibition or displacement. A higher Ki goes with weaker binding.

Molecules are shown by their SMILES. Values joined by “and” are separate entries in the source; they are usually repeats but may differ in a detail not shown here. Equal entries are not always repeated. A value given as a limit tells only on which side of the number the result lay.

Experiment [1] deals with T1, D(2) dopamine receptor (Homo sapiens, UniProt P14416). Description: Affinity was evaluated as inhibition constant for dopamine D-2 receptor.
T1 sequence (P14416 whole entry): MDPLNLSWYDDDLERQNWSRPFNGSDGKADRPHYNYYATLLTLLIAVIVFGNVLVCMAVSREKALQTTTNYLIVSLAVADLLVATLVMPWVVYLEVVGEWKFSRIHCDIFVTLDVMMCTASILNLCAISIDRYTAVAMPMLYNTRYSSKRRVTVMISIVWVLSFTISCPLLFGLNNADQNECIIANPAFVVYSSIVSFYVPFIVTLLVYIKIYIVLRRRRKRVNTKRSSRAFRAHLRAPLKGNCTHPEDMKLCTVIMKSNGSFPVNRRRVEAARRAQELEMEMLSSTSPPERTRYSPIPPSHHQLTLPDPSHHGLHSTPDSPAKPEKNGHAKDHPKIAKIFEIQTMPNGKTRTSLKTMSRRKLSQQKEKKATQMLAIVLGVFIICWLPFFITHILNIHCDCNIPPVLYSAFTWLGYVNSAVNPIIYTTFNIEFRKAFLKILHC
Experiment [2] addresses T2, 5-hydroxytryptamine receptor 2C (Rattus norvegicus, UniProt P08909).
T2 sequence (P08909 whole entry): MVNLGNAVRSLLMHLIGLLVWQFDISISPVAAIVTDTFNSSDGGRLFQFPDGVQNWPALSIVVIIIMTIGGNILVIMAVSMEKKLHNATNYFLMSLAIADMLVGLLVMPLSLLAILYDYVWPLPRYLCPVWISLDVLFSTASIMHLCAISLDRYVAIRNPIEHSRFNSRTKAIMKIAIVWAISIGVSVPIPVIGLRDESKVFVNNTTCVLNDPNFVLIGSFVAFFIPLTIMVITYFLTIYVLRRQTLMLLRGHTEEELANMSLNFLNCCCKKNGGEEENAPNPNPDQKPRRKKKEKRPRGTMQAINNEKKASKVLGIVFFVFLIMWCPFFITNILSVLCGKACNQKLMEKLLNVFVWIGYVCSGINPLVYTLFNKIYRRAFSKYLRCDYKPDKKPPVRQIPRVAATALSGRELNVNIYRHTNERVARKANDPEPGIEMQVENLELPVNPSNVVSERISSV
Description: Affinity was evaluated as inhibition constant for serotonin 5-hydroxytryptamine 2C receptor.

Experiment [3] concerns the target T3, 5-hydroxytryptamine receptor 2A (Rattus norvegicus, UniProt P14842). Kind of experiment: Affinity was evaluated as inhibition constant for serotonin 5-hydroxytryptamine 2A receptor.
For experiment [4], the target named is T4, Serotonin 3 (5-HT3) receptor (Rattus norvegicus, UniProt P35563+Q9JJ16).
T4 sequence (P35563 whole entry): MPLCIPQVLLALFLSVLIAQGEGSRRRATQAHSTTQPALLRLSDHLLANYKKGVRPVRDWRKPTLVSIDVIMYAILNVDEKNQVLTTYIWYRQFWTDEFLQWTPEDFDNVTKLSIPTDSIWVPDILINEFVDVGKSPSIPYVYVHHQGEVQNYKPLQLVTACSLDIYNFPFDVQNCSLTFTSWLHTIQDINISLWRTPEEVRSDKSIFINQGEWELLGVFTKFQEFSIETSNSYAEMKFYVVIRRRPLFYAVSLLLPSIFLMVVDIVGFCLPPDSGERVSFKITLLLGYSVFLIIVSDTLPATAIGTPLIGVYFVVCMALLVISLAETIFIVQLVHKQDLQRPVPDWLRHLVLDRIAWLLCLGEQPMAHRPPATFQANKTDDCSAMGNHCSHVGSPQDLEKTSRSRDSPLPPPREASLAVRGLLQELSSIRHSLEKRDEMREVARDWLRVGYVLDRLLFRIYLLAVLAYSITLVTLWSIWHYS
T4 sequence (Q9JJ16 whole entry): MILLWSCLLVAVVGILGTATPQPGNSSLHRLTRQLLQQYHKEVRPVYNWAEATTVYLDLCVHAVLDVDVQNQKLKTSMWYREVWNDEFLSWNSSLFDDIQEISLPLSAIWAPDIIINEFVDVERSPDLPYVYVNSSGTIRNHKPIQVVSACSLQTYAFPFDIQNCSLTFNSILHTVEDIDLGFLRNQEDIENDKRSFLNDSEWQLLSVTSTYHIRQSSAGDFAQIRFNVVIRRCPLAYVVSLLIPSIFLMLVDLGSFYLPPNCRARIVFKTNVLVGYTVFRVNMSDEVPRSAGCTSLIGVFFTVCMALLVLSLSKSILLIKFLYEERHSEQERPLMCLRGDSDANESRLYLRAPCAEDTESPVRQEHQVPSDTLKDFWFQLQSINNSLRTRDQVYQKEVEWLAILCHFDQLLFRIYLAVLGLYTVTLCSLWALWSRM
Kind of experiment: Affinity was evaluated by inhibition of [3H]GR-65630 binding to NG108-15 cell transfected with cloned rat 5-hydroxytryptamine 3 receptor. The experiment is classed as cell-based.

Experiment [5] deals with T2, 5-hydroxytryptamine receptor 2C. Kind of experiment: Affinity was evaluated by inhibition of [125I]LSD binding to NIH 3T3 cells transfected with cloned rat 5-hydroxytryptamine 2C receptor. It is filed as cell-based, NIH3T3. Put shortly:
(§1)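 Membranes from confluent GF-6 and P0 cell monolayers, homogenized in ice-cold 0.32 M sucrose, spun at 44 000g, stored at -80°C in 50 mM Tris-HCl pH 7.6. Triplicate tubes held 5 nM [125I]LSD (stock), test compound at 10^-9 to 10^-5 M final and 1–5 μg protein. Nonspecific binding was defined with 10 μM mesulergine.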

For experiment [6], the target named is T5, D(4) dopamine receptor (Homo sapiens, UniProt P21917).
T5 sequence (P21917 whole entry): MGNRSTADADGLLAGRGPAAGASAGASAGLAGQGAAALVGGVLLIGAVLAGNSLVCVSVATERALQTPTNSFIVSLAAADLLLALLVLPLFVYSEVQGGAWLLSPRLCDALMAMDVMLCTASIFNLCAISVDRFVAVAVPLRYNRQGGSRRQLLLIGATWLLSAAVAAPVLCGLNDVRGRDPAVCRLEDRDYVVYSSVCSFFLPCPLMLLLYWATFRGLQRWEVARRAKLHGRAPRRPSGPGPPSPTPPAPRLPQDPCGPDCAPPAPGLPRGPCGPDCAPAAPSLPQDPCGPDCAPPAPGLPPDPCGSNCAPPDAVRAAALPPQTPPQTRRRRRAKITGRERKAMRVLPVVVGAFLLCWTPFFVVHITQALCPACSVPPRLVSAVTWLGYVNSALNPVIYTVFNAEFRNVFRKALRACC
Description: Affinity was evaluated by inhibition of [3H]-spiperone binding to COS cells transfected with human dopamine D-4 receptor. The experiment is classed as cell-based. Put shortly: (§2)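 Membranes from COS-7 cells transfected with human D-4 or D-2(long) receptor; [3H]spiperone binding inhibited in presence of sodium chloride. Ki averaged from two experiments.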

The target in experiment [7] is T3, 5-hydroxytryptamine receptor 2A. Kind of experiment: Affinity was evaluated by inhibition of [125I]LSD binding to NIH 3T3 cells transfected with cloned rat 5-hydroxytryptamine 2A receptor. The experiment is classed as cell-based, NIH3T3. Put shortly: as §1
In experiment [8] the target is T1, D(2) dopamine receptor. Description: Affinity was evaluated by inhibition of [3H]spiperone binding to COS cells transfected with human dopamine D-2(long) receptor. The experiment is classed as cell-based. Put shortly: as §2
A short description of experiment [9]: Ratio between Ki values of D2 and S-3 receptors.
Another experiment addresses D(1A) dopamine receptor (Rattus norvegicus, UniProt P18901). Kind of experiment: Affinity was evaluated as inhibition constant for dopamine receptor D1 using [3H]-SCH- 23390 as radioligand.
Experiment [10] in a line: Ratio between Ki values of D2 and S-2A receptors.
Experiment [11] concerns the target T5, D(4) dopamine receptor. Kind of experiment: Affinity was evaluated as inhibition constant for dopamine D-4 receptor.
Experiment [12] deals with T4, Serotonin 3 (5-HT3) receptor. Kind of experiment: Affinity was evaluated as inhibition constant for serotonin 5-hydroxytryptamine 3 receptor. The experiment is classed as protein-complex assay.

Chain of D(1A) dopamine receptor (P18901 whole entry): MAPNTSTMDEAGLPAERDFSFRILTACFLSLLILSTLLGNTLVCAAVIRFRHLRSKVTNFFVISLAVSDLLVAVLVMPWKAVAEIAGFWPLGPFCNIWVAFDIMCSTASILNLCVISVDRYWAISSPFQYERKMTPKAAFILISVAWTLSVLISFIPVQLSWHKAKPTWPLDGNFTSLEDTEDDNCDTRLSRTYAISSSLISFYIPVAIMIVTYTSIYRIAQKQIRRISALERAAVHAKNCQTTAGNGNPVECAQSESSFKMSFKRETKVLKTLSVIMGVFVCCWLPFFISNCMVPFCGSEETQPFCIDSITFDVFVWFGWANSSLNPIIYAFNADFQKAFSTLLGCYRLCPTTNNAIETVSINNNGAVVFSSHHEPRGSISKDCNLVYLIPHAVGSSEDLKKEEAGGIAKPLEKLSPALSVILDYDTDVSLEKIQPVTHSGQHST
T3 sequence (P14842 whole entry): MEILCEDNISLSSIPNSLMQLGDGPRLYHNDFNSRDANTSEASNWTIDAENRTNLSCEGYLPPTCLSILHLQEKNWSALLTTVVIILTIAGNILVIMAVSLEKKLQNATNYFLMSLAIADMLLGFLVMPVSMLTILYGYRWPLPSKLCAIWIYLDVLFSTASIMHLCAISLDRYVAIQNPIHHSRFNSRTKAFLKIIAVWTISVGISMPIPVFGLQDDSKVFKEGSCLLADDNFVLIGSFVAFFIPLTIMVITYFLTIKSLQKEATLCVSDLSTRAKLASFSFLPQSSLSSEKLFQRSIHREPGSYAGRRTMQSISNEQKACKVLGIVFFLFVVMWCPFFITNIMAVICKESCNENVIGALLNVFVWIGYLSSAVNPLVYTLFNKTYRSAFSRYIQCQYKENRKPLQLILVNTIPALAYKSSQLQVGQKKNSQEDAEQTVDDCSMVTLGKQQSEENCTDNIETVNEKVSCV

On to `CC(C)=C1c2ccccc2C=C(C2=CCN(C)CC2)c2ccccc21`, for which the Ki on D(2) dopamine receptor [1] is 520 nM and 790 nM and 570 nM; in experiment [2] it was 3300 nM and 830 nM and 1500 nM; in experiment [3], 2200 nM and 830 nM and 1200 nM.

For the compound `CN1CCN(C2=Nc3cc(Cl)ccc3Oc3ccccc32)CC1` [ISOLOXAPINE], the Ki is 39 nM in [4], 19 nM in experiment [5], 23 nM on D(4) dopamine receptor [6] and 11 nM in experiment [7].

For the compound `C=C1c2ccccc2C=C(N2CCN(C)CC2)c2ccccc21`, the Ki was determined as 57 nM on D(2) dopamine receptor [8]; 31 nM in experiment [4]; 18 nM in experiment [5]; 4.7 nM on D(1A) dopamine receptor; 47 nM on D(4) dopamine receptor [6]; 11 nM in experiment [7]. For the same compound, the figures for the Ratio in experiment [9] and in experiment [10] were 1.8 and 5.2, respectively.

On to `CN1CCN(C2=Cc3cc(Cl)ccc3Cc3ccccc32)CC1`, for which the Ki came out at 120 nM in experiment [4], 7 nM in experiment [5], 2900 nM on D(4) dopamine receptor [6] and 3 nM in experiment [7].

Regarding `C[C@H]1c2ccccc2C=C(C2=CCN(C)CC2)c2ccccc21`, the Ki on D(4) dopamine receptor [11] worked out at 400 nM; at D(2) dopamine receptor [1] it was 730 nM; in experiment [2] it was 250 nM; in [3] it was 200 nM. Moreover, the Ratio in experiment [10] is 3.7.

In the case of `CC1c2ccccc2C=C(N2CCN(C)CC2)c2ccccc21` (stereo not given), the Ki in experiment [5] came to 36 nM; on D(1A) dopamine receptor it was 16 nM; at D(4) dopamine receptor [6], 12 nM; in experiment [7], 47 nM.

In turn, `CN1CCN(C2=Nc3ccccc3Oc3ccc(Cl)cc32)CC1` [LOXAPINE] had a Ki at D(4) dopamine receptor [6] of 4.9 nM. This counts as single-digit nanomolar.

On to `CC1CCN(C2=Cc3cc(Cl)ccc3Cc3ccccc32)CC1`, for which the Ki on D(4) dopamine receptor [11] was 1000 nM; at D(2) dopamine receptor [1], 1400 nM; in experiment [2], above 1000 nM; in experiment [3], above 1000 nM; in [12], above 1000 nM. The Ratio in experiment [9] and in experiment [10] was below 1 throughout.

`CN1CCN(C2=Cc3ccccc3Oc3ccccc32)CC1`: the Ki worked out at 21 nM on D(2) dopamine receptor [8]; 41 nM in [4]; 6 nM in [5]; 2 nM at D(4) dopamine receptor [6]; 4 nM in experiment [7]. Further, the values for the Ratio in experiment [9] and in experiment [10] were 0.51 and 5, respectively.

With `CN1CCN(C2=Nc3cc(Cl)ccc3N(C)c3ccccc32)CC1`, the Ki on D(4) dopamine receptor [11] worked out at 120 nM; on D(2) dopamine receptor [1], 1100 nM; in [2], 74 nM; in experiment [3], 140 nM; in [12], 40 nM. The figures for the Ratio in [9] and in experiment [10] were 28 and 7.9, respectively.

As to `CN1CCN(C2=Nc3ccccc3Nc3ccccc32)CC1`, the Ki on D(4) dopamine receptor [11] turned out to be 420 nM; on D(2) dopamine receptor [1] it was 2500 nM; in [2] it was 84 nM; at D(1A) dopamine receptor, 200 nM.

Regarding `CC1c2ccccc2C=C(C2=CCN(C)CC2)c2ccccc21` (racemic), the inhibition constant (Ki) came out at 320 nM at D(4) dopamine receptor [11], 680 nM on D(2) dopamine receptor [1], 89 nM in experiment [2] and 72 nM in experiment [3]. Also, the Ratio in experiment [10] was 9.4.

`C=C1c2ccccc2C=C(C2=CCN(C)CC2)c2ccccc21`: the Ki was determined as 330 nM on D(4) dopamine receptor [11], 250 nM on D(2) dopamine receptor [1], 35 nM in experiment [2] and 30 nM in experiment [3]. In experiment [10], the Ratio stood at 8.3.

With `CC(C)=C1c2ccc(Cl)cc2C=C(N2CCN(C)CC2)c2ccccc21`, the Ki was found to be 690 nM on D(2) dopamine receptor [8]; 100 nM in experiment [4]; 370 nM in experiment [5]; 98 nM at D(1A) dopamine receptor; 930 nM on D(4) dopamine receptor [6]; 230 nM in experiment [7]. Moreover, the Ratio is 6.9 in [9] and 3 in [10].

For `CC(C)=C1c2ccccc2C=C(N2CCN(C)CC2)c2ccccc21`, the inhibition constant Ki is 290 nM on D(2) dopamine receptor [8]; 81 nM in [4]; 390 nM in experiment [5]; 120 nM on D(1A) dopamine receptor; 2700 nM on D(4) dopamine receptor [6]; 250 nM in experiment [7]. Moreover, the results for the Ratio in [9] and in experiment [10] were 3.6 and 1.2, respectively.

Consider `CN1CCN(C2=Cc3ccccc3Cc3ccc(Cl)cc32)CC1`, for which the Ki worked out at 49 nM in experiment [4], 6 nM in experiment [5] and 2 nM in experiment [7].

Take `CN1CCN(C2=Nc3ccccc3Nc3ccc(Cl)cc32)CC1` [ISOCLOZAPINE]: the Ki was 16 nM at D(4) dopamine receptor [11], 14 nM at D(1A) dopamine receptor and 22 nM in experiment [12].

Consider `C/C=C1/c2ccccc2C=C(N2CCN(C)CC2)c2ccccc21`, for which the Ki at D(2) dopamine receptor [8] was 730 nM; in experiment [4], 35 nM; in [5], 110 nM; at D(1A) dopamine receptor it was 68 nM; on D(4) dopamine receptor [6] it was 300 nM; in experiment [7] it was 98 nM. Besides, the Ratio in experiment [9] amounted to 21; in experiment [10] it was 7.4.

On to `CN1CCN(C2=Cc3ccccc3Oc3ccc(Cl)cc32)CC1`, for which the Ki on D(2) dopamine receptor [8] worked out at 2.5 nM; in experiment [4], 84 nM; in [5], 3 nM; at D(4) dopamine receptor [6] it was 0.54 nM; in experiment [7], 3 nM. For the same compound, the Ratio in experiment [9] turned out to be 0.03; in [10], 0.8.

In the case of `C[C@@H]1c2ccccc2C=C(C2=CCN(C)CC2)c2ccccc21`, the Ki on D(4) dopamine receptor [11] was found to be 190 nM; at D(2) dopamine receptor [1] it was 640 nM; in experiment [2], 70 nM; in experiment [3] it was 74 nM. Further, the Ratio in experiment [10] is 8.6.

As for `CN1CCC(C2=Cc3cc(Cl)ccc3Cc3ccccc32)CC1`, the Ki is 2700 nM on D(4) dopamine receptor [11]; 560 nM at D(2) dopamine receptor [1]; 3 nM in [2]; 3 nM in [3]; 41 nM in [12]. The Ratio turned out to be 14 in [9] and 200 in [10].

On to `CN1CCN(C2=Cc3cc(Cl)ccc3Oc3ccccc32)CC1`, for which the Ki worked out at 8.7 nM on D(2) dopamine receptor [8]; 57 nM in experiment [4]; 6 nM in experiment [5]; 0.9 nM on D(4) dopamine receptor [6]; 3 nM in [7]. Moreover, the Ratio in experiment [9] stood at 0.15; in experiment [10], 3.
